Experiments:
Δchp1 = assay: Drug sensitivity serial dilution; assay type: cell-based, fission yeast Schizosaccharomyces pombe; settings: 0 and 6 mM HU, 10-fold serial dilution
In short: (§1)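 Strains were grown overnight in YEA broth (3% glucose, 0.5% yeast extract, 75 mg/l adenine) to mid-log phase and adjusted to 1 × 10^7 cells/ml. Five ten-fold serial dilutions were made, and 3 μl of each was spotted onto plates with 0 or 6 mM HU.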

Y41FΔago1 = assay: Drug sensitivity serial dilution; assay type: cell-based, fission yeast Schizosaccharomyces pombe; settings: 0 and 6 mM HU, 10-fold serial dilution
In short: as §1

Δrik1 = assay: Drug sensitivity serial dilution; assay type: cell-based, fission yeast Schizosaccharomyces pombe; settings: 0 and 6 mM HU, 10-fold serial dilution
In short: (§2)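 Deletion strains were cultured overnight to mid-log phase in YEA broth (3% glucose, 0.5% yeast extract, 75 mg/l adenine) and set to 1 × 10^7 cells/ml. Each culture went through five ten-fold serial dilution steps, and 3 μl spots were placed on HU-containing plates to assess growth.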

Δclr3 = assay: Drug sensitivity serial dilution; assay type: cell-based, fission yeast Schizosaccharomyces pombe; settings: 0 and 6 mM HU, 10-fold serial dilution; compared with Δrik1, Δcid12, Δchp1
In short: as §2

Δswi6 = assay: Drug sensitivity serial dilution; assay type: cell-based, fission yeast Schizosaccharomyces pombe; settings: 0 and 6 mM HU, 10-fold serial dilution; compared with Δrik1, Δcid12, Δchp1
In short: as §2

Δcid12 = assay: Drug sensitivity serial dilution; assay type: cell-based, fission yeast Schizosaccharomyces pombe; settings: 0 and 6 mM HU, 10-fold serial dilution
In short: as §2

Y41FΔchp1 = assay: Drug sensitivity serial dilution; assay type: cell-based, fission yeast Schizosaccharomyces pombe; settings: 0 and 6 mM HU, 10-fold serial dilution
In short: as §1

GFP-tagged Chp1 = assay: Peptide pull-down from Chp1GFP whole cell extracts; assay type: binding, fission yeast Schizosaccharomyces pombe; settings: western blot, n=3
[1] = target: biotinylated histone H3 N-terminal peptide harbouring a phosphorylated Y41; assay: pull-down

NC(=O)NO [HU, hydroxyurea]
HU sensitivity (in words) (Δchp1): HU hypersensitivity | HU sensitivity of double mutant relative to Δago1 (in words) (Y41FΔago1): strongly suppressed HU hypersensitivity | HU sensitivity (in words) (Δrik1): HU hypersensitivity | HU sensitivity (in words) (Δclr3): milder or no hypersensitivity | HU sensitivity (in words) (Δswi6): milder or no hypersensitivity | HU sensitivity (in words) (Δcid12): HU hypersensitivity | HU sensitivity of double mutant relative to Δchp1 (in words) (Y41FΔchp1): strongly suppressed HU hypersensitivity

AAPATGGVKKPH RY(p)RPGTVALR EIRRYQKSTE [Y41p]
Chp1-GFP association, phosphorylated versus unmodified (Y41F) peptide (in words) (GFP-tagged Chp1): This observation was confirmed

B1: Chp1, endogenous (natural protein)
chain: MVSVKPLPDIDSNEGETDADVYEVEDILADRVNKNGINEYYIKWAGYDWYDNTWEPEQNLFGAEKVLKKWKKRKKLIAKGLLEPFDAEDNEAKKMKREKEILRQQRQKRKSELTQLSQKVKEKFKKMRKKPARRIVTIANDEEEEDDQTMDEDAFERKSMQGELKERNLTDKTSTLSTSFGETSPDVNPFYLSEWPTVTDSILLSKSLSSDAIPLKNGEIKSTMLMPSDSDNSVPGIQNSNNLENTGAFVENANSPQSNTPLSTFRHSSPLSLSPVITSDNDVANSLFFSNSTPLPSSLKIKKEAPKLETHTILVSDNSGSLTKQDILSYFAFIKGNIEVFFLKSPKKDKVCNMAYIQFDSIEQAKLAYDKGHPSWHVTLVKGKISTDMEECKVSKSILKTTPSKKANARSVSFTQTTTDTLSESEKFASNVDLDENFDFNVNVTNEDAKQLKKSVIGSSWTTVNNDWNSVSKSDQTFENDGASKVVPAGNITLNSDNSLHHSISESEDLSSASTLSDYFRFVLRVGKSLYYAGELSFDISKLKAETEHQQLLRSLVSCKQVDVLRFVTSQYLEVFGTCLTKVLSGSLCIRSDVDMTHFKNILNRGNGAGIVLGSNYTLLLFTEDNNALMNLYDCQGQSNSPFWMVIFEPLESILVEWSAKNLRPKKPYHKSQSYLSYLLQLGHIDLHKIGAFQATQILIVSKQPSPEAEELEDTFREAAIPTFRGLEIPESLFLSQNVFVFLNVSLEDDFDQLQFLTLAKRKSCKFFLFGLSLPLKSPNDSHVGTDFKKNNEPLDKLTYSQYLRPMFPKGGVVSVTLSALIKTPRLLELISPFLEIKKDSWILILPPSIVDMVKSYFVTNNPDKSLLEIQNLLNTLQRYLTNPALKNVTLYQDWDIVIDDSADVSLASTLQLYQKKNYDKYRRFVLIHELKNELTPVNGLDIVDYDEFKETFMRAIGLK
fold change against the unmodified (Y41F) peptide [1]: 2.62 fold
